# Reference: ChEMBL document CHEMBL1125378, “alpha-Methyl polyamines: metabolically stable spermidine and spermine mimics capable of supporting growth in cells depleted of polyamines” (J Med Chem, 1992)
# “And” between values parts separate entries of the source, which are not always exact repeats. Identical values can stand only once.
# What was measured:
# [1] = test system: SV3T3; experiment: Compound level in 72 hr DFMO (5 mM)-treated SV3T3 cells after exposure to 1 uM 1-methylspermine; type: functional, cell-based; conditions: Mus musculus
# Outline: (§1)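 SV-3T3 fibroblasts (experiment A) held in 5 mM DFMO for 72 h before polyamine addition and throughout a further 72 h. Intracellular polyamines expressed as nmol/mg protein (detection limit 0.05). SD from at least four separate experiments, or duplicate where no SD is given.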
# [2] = test system: SV3T3; experiment: Compound level in 96 hr DFMO (5 mM)-treated SV3T3 cells after exposure to 10 uM 1,12-dimethylspermine; type: functional, cell-based; conditions: Mus musculus
# [3] = Retention time was determined; type: ADME
# [4] = test system: SV3T3; experiment: Compound level in 72 hr DFMO (5 mM)-treated SV3T3 cells after exposure to 25 uM 1-methylspermine; type: functional, cell-based; conditions: Mus musculus; outline: as §1
# [5] = test system: SV3T3; experiment: Compound level in 72 hr DFMO (5 mM)-treated SV3T3 cells after exposure to 1 uM 1-methylspermidine; type: functional, cell-based; conditions: Mus musculus; outline: as §1
# [6] = test system: L1210; experiment: Compound level in 72 hr DFMO (5 mM)-treated L1210 cells after exposure to 10 uM 1-methylspermidine; type: functional, cell-based; conditions: Mus musculus
# Outline: (§2)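 L1210 cells held in 5 mM DFMO for 72 h before polyamine addition and through a further 72 h, refed at 72 h; controls without DFMO cultured 72 h in total. Intracellular polyamines reported as nmol/mg protein (detection limit 0.2). Mean ± SD from at least four separate experiments.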
# [7] = test system: HT-29; experiment: Compound level in 72 hr DFMO (5 mM)-treated HT-29 cells after exposure to 10 uM 1-methylspermine; type: functional, cell-based; conditions: Homo sapiens
# Outline: (§3)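 HT29 cells pretreated with 5 mM DFMO for 120 h, then polyamine added and culture continued with DFMO for 72 h (experiment A); refed at 96 h. Cellular polyamine content given as nmol/mg protein (detection limit 0.2). SD from at least four separate experiments.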
# [8] = test system: HT-29; experiment: Compound level in 72 hr DFMO (5 mM)-treated HT-29 cells after exposure to 25 uM 1-methylspermidine; type: functional, cell-based; conditions: Homo sapiens; outline: as §3
# [9] = test system: SV3T3; experiment: Compound level in 72 hr DFMO (5 mM)-treated SV3T3 cells after exposure to 10 uM 1-methylspermine; type: functional, cell-based; conditions: Mus musculus; outline: as §1
# [10] = test system: SV3T3; experiment: Compound level in 72 h DFMO (5 mM)-treated SV3T3 cells after exposure to 10 uM 1-methylspermidine; type: functional, cell-based; conditions: Mus musculus; outline: as §1
# [11] = test system: HT-29; experiment: Compound level in 72 hr DFMO (5 mM)-treated HT-29 cells after exposure to 10 uM 1-methylspermidine; type: functional, cell-based; conditions: Homo sapiens; outline: as §3
# [12] = test system: SV3T3; experiment: Compound level in 72 hr DFMO (5 mM)-treated SV3T3 cells after exposure to 25 uM 1-methylspermidine; type: functional, cell-based; conditions: Mus musculus; outline: as §1
# [13] = organism: Homo sapiens; experiment: Compound level in DFMO-treated HT-29 cells after 96 h; type: functional, cell-based
# Outline: (§4)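 HT29 experiment B: 5 mM DFMO for 120 h before addition and throughout a further 96 h; refed at 96 h. Cells without DFMO cultured 96 h in total. Polyamines measured as nmol/mg protein (detection limit 0.2). SD from at least four separate experiments.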
# [14] = test system: SV3T3; experiment: Compound level in 96 hr DFMO (5 mM)-treated SV3T3 cells after exposure to 10 uM spermine; type: functional, cell-based; conditions: Mus musculus
# [15] = test system: SV3T3; conditions: Mus musculus
# [16] = test system: HT-29; experiment: Compound level in 72 hr DFMO (5 mM)-treated HT-29 cells after exposure to 10 uM spermidine; type: functional, cell-based; conditions: Homo sapiens; outline: as §3
# [17] = test system: L1210; experiment: Compound level in 72 h DFMO (5 mM)-treated L1210 cells after exposure to 10 uM spermine; type: functional, cell-based; conditions: Mus musculus; outline: as §2
# [18] = test system: SV3T3; experiment: Compound level in 72 hr DFMO (5 mM)-treated SV3T3 cells after exposure to 10 uM spermine; type: functional, cell-based; conditions: Mus musculus; outline: as §1
# [19] = test system: SV3T3; conditions: Mus musculus; remark: listed apart in the source
# [20] = test system: L1210; experiment: Compound level in 72 hr DFMO (5 mM)-treated L1210 cells after exposure to 10 uM 1,12-dimethylspermine; type: functional, cell-based; conditions: Mus musculus; outline: as §2
# [21] = test system: SV3T3; experiment: Compound level in 72 hr DFMO (5 mM)-treated SV3T3 cells after exposure to 1 uM 1,12-dimethylspermine; conditions: Mus musculus
# [22] = test system: SV3T3; experiment: Compound level in DFMO-treated SV3T3 cells at 0 h; type: functional, cell-based; conditions: Mus musculus; outline: as §1
# [23] = test system: HT-29; experiment: Compound level in 72 hr DFMO (5 mM)-treated HT-29 cells after exposure to 10 uM 1,12-dimethylspermine; type: functional, cell-based; conditions: Homo sapiens, in the assay text read “120 hr” for “72 hr”; outline: as §4
# [24] = test system: HT-29; experiment: Compound level in DFMO-treated HT-29 cells after 72 h; type: functional, cell-based; conditions: Homo sapiens; outline: as §3
# [25] = test system: L1210; experiment: Compound level in 72 hr DFMO (5 mM)-treated L1210 cells after exposure to 10 uM spermidine; type: functional, cell-based; conditions: Mus musculus; outline: as §2
# [26] = test system: L1210; experiment: Compound level in L1210 cells after 72 h; type: functional, cell-based; conditions: Mus musculus; outline: as §2
# [27] = test system: HT-29; experiment: Compound level in 72 hr DFMO (5 mM)-treated HT-29 cells after exposure to 15 uM spermine; type: functional, cell-based; conditions: Homo sapiens; outline: as §3
# [28] = test system: L1210; conditions: Mus musculus
# [29] = test system: SV3T3; experiment: Compound level in 96 hr DFMO (5 mM)-treated SV3T3 cells after exposure to 25 uM 1,12-dimethylspermine; type: functional, cell-based; conditions: Mus musculus
# [30] = test system: HT-29; experiment: Compound level in 72 hr DFMO (5 mM)-treated HT-29 cells after exposure to 25 uM 1-methylspermine; type: functional, cell-based; conditions: Homo sapiens; outline: as §3
# [31] = test system: SV3T3; experiment: Compound level in 72 hr DFMO (5 mM)-treated SV3T3 cells after exposure to 10 uM spermidine; type: functional, cell-based; conditions: Mus musculus; outline: as §1
# [32] = test system: SV3T3; experiment: Compound level in SV3T3 cells after 96 hr; type: functional, cell-based; conditions: Mus musculus
# [33] = test system: HT-29; experiment: Compound level in 72 h DFMO (5 mM)-treated HT-29 cells after exposure to 25 uM spermidine; type: functional, cell-based; conditions: Homo sapiens
# [34] = test system: SV3T3; experiment: Compound level in 96 hr DFMO (5 mM)-treated SV3T3 cells after exposure to 25 uM spermine; type: functional, cell-based; conditions: Mus musculus
# [35] = test system: L1210; experiment: Compound level in DFMO-treated L1210 cells at 0 h; type: functional, cell-based; conditions: Mus musculus; outline: as §2
# [36] = test system: SV3T3; conditions: Mus musculus; remark: listed apart in the source
# [37] = test system: HT-29; experiment: Compound level in 72 hr DFMO (5 mM)-treated HT-29 cells after exposure to 25 uM 1,12-dimethylspermine; type: functional, cell-based; conditions: Homo sapiens, in the assay text read “120 hr” for “72 hr”; outline: as §4
# [38] = test system: HT-29; experiment: Compound level in 72 hr DFMO (5 mM)-treated HT-29 cells after exposure to 10 uM spermine; type: functional, cell-based; conditions: Homo sapiens; outline: as §3
# [39] = test system: HT-29; experiment: Compound level in 96 hr DFMO (5 mM)-treated HT-29 cells after exposure to 10 uM spermine; type: functional, cell-based; conditions: Homo sapiens
# [40] = test system: L1210; experiment: Compound level in 72 hr DFMO (5 mM)-treated L1210 cells after exposure to 10 uM 1-methylspermine; type: functional, cell-based; conditions: Mus musculus; outline: as §2
# [41] = test system: SV3T3; conditions: Mus musculus; remark: listed apart in the source
# [42] = test system: HT-29; experiment: Compound level in HT-29 cells after 96 h; type: functional, cell-based; conditions: Homo sapiens; outline: as §4
# [43] = test system: HT-29; experiment: Compound level in HT-29 cells after 72 h; type: functional, cell-based; conditions: Homo sapiens
# [44] = test system: HT-29; experiment: Compound level in DFMO-treated HT-29 cells at 0 h; type: functional, cell-based; conditions: Homo sapiens
smiles,measurement,setting,value
CC(N)CCNCCCCN (configuration not stated),Level (nM (mg of protein)-1),[1],0.6
same,Level (nM (mg of protein)-1),[2],1.2
same,tR,[3],34.5 min
same,Level (nM (mg of protein)-1),[4],0.4
same,Level (nM (mg of protein)-1),[5],11.8
same,Level (nM (mg of protein)-1),[6],67.2
same,Level (nM (mg of protein)-1),[7],0.2
same,Level (nM (mg of protein)-1),[8],16.8
same,Level (nM (mg of protein)-1),[9],2.7
same,Level (nM (mg of protein)-1),[10],26.8
same,Level (nM (mg of protein)-1),[11],13.3
same,Level (nM (mg of protein)-1),[12],31.2
NCCCNCCCCNCCCN [SPERMINE],Level (nM (mg of protein)-1),[1],3.5
same,Level (nM (mg of protein)-1),[13],4.4
same,Level (nM (mg of protein)-1),[14],24.5
same,Level (nM (mg of protein)-1),[15],11.5
same,Level (nM (mg of protein)-1),[2],3.3
same,Level (nM (mg of protein)-1),[16],10.3
same,Level (nM (mg of protein)-1),[17],35.6
same,Level (nM (mg of protein)-1),[18],20.6
same,tR,[3],40 min
same,Level (nM (mg of protein)-1),[19],7.7
same,Level (nM (mg of protein)-1),[20],3.2
same,Level (nM (mg of protein)-1),[21],7.8
same,Level (nM (mg of protein)-1),[22],9.3 and 7.8
same,Level (nM (mg of protein)-1),[4],0.8
same,Level (nM (mg of protein)-1),[23],0.9
same,Level (nM (mg of protein)-1),[24],3.8
same,Level (nM (mg of protein)-1),[5],3.8
same,Level (nM (mg of protein)-1),[25],16.3
same,Level (nM (mg of protein)-1),[26],9.1
same,Level (nM (mg of protein)-1),[27],21.7
same,Level (nM (mg of protein)-1),[28],7.3
same,Level (nM (mg of protein)-1),[29],1
same,Level (nM (mg of protein)-1),[30],0.8
same,Level (nM (mg of protein)-1),[31],9.5
same,Level (nM (mg of protein)-1),[6],1.1
same,Level (nM (mg of protein)-1),[32],7.1
same,Level (nM (mg of protein)-1),[33],9
same,Level (nM (mg of protein)-1),[34],31.5
same,Level (nM (mg of protein)-1),[7],0.7
same,Level (nM (mg of protein)-1),[8],1.2
same,Level (nM (mg of protein)-1),[35],13.4
same,Level (nM (mg of protein)-1),[36],14.3
same,Level (nM (mg of protein)-1),[37],0.7
same,Level (nM (mg of protein)-1),[38],21.5
same,Level (nM (mg of protein)-1),[9],0.3
same,Level (nM (mg of protein)-1),[39],21.5
same,Level (nM (mg of protein)-1),[10],0.4
same,Level (nM (mg of protein)-1),[40],1.7
same,Level (nM (mg of protein)-1),[41],13.5
same,Level (nM (mg of protein)-1),[42],17.8
same,Level (nM (mg of protein)-1),[43],10.5
same,Level (nM (mg of protein)-1),[11],1.1
same,Level (nM (mg of protein)-1),[12],0.3
same,Level (nM (mg of protein)-1),[44],5.4 and 7.1
NCCCCN,Level (nM (mg of protein)-1),[22],0.5
same,Level (nM (mg of protein)-1),[25],0.8
same,Level (nM (mg of protein)-1),[26],5.8
same,Level (nM (mg of protein)-1),[32],0.9
same,Level (nM (mg of protein)-1),[42],5.9
same,Level (nM (mg of protein)-1),[43],4.4
